Values joined by “and” are separate entries in the source; they are usually repeats but may differ in a detail not shown here. Equal values may be shown once.
Test system: U2OS
Experiment: Multiplex assay against U2OS
Assay type: toxicity, cell-based
Details: human
Outline: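 On a CQ1 microscope at 37°C and 5% CO2, live cells were imaged after compound addition. They had been stained at seeding with Hoechst33342, BioTracker Green Microtubule Cytoskeleton Dye, MitoTracker Red and Annexin V Alexa Fluor 680. CellPathfinder machine-learning gating assigned cells to Hoechst high-intensity objects or normal cells, normal cells to healthy, pyknosed or fragmented nuclei, and pyknosed cells to mitotic or apoptotic. Tubulin, mitochondrial-mass and membrane-permeability phenotypes are per cents of healthy-nucleus cells.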

[1] = 12 h, 1 µM, compound concentration 1 uM
[2] = 12 h, 10 µM, compound concentration 10 uM
[3] = 24 h, 1 µM, compound concentration 1 uM
[4] = 24 h, 10 µM, compound concentration 10 uM
[5] = 48 h, 1 µM, compound concentration 1 uM
[6] = 48 h, 10 µM, compound concentration 10 uM

## Cc1cc(C)cc(C(=O)NOCCCCCC(=O)NO)c1
[1]
  Population Apoptotic (%): 33.33% and 45.83%
  Population Fragmented Nuclei (%): 2.19% and 1.16%
  Population Healthy Nuclei (%): 82.02% and 84.97%
  Population Hoechst High Intensity Objects (%): 0%
  Population Membrane Permeable-Phenotype (%): 0.53% and 4.08%
  Population Mitochondria Different-Phenotype (%): 0.27% and 4.08%
  Population Mitotic Cells (%): 66.67% and 54.17%
  Population Normal (%): 100%
  Population Pyknosed Nuclei (%): 15.79% and 13.87%
  Population Tubulin-Different-Phenotype (%): 0.8% and 1.36%
  Total Cell Count: 456 and 173
[2]
  Population Apoptotic (%): 27.78% and 30.23%
  Population Fragmented Nuclei (%): 2.46% and 2.56%
  Population Healthy Nuclei (%): 79.85% and 69.87%
  Population Hoechst High Intensity Objects (%): 0%
  Population Membrane Permeable-Phenotype (%): 1.23% and 4.59%
  Population Mitochondria Different-Phenotype (%): 0.31% and 9.17%
  Population Mitotic Cells (%): 72.22% and 69.77%
  Population Normal (%): 100%
  Population Pyknosed Nuclei (%): 17.69% and 27.56%
  Population Tubulin-Different-Phenotype (%): 2.46% and 1.83%
  Total Cell Count: 407 and 156
[3]
  Population Apoptotic (%): 42.11% and 38.46%
  Population Fragmented Nuclei (%): 5.65% and 5.61%
  Population Healthy Nuclei (%): 59.88% and 61.22%
  Population Hoechst High Intensity Objects (%): 0%
  Population Membrane Permeable-Phenotype (%): 0.67% and 1.67%
  Population Mitochondria Different-Phenotype (%): 0.34% and 5%
  Population Mitotic Cells (%): 57.89% and 61.54%
  Population Normal (%): 100%
  Population Pyknosed Nuclei (%): 34.48% and 33.16%
  Population Tubulin-Different-Phenotype (%): 3.37% and 1.67%
  Total Cell Count: 496 and 196
[4]
  Population Apoptotic (%): 36.05% and 42.86%
  Population Fragmented Nuclei (%): 8.75% and 10%
  Population Healthy Nuclei (%): 30.26% and 41.88%
  Population Hoechst High Intensity Objects (%): 0%
  Population Membrane Permeable-Phenotype (%): 0.78% and 10.45%
  Population Mitochondria Different-Phenotype (%): 0% and 4.48%
  Population Mitotic Cells (%): 63.95% and 57.14%
  Population Normal (%): 100%
  Population Pyknosed Nuclei (%): 60.99% and 48.12%
  Population Tubulin-Different-Phenotype (%): 3.12% and 11.94%
  Total Cell Count: 423 and 160
[5]
  Population Apoptotic (%): 77.2% and 80.52%
  Population Fragmented Nuclei (%): 9.29% and 8.45%
  Population Healthy Nuclei (%): 55.56% and 55.4%
  Population Hoechst High Intensity Objects (%): 0.18% and 0%
  Population Membrane Permeable-Phenotype (%): 4.92% and 7.63%
  Population Mitochondria Different-Phenotype (%): 0.66% and 5.93%
  Population Mitotic Cells (%): 22.8% and 19.48%
  Population Normal (%): 99.82% and 100%
  Population Pyknosed Nuclei (%): 35.15% and 36.15%
  Population Tubulin-Different-Phenotype (%): 6.89% and 8.47%
  Total Cell Count: 550 and 213
[6]
  Population Apoptotic (%): 79.12% and 92.94%
  Population Fragmented Nuclei (%): 3.39% and 4.58%
  Population Healthy Nuclei (%): 31.59% and 39.87%
  Population Hoechst High Intensity Objects (%): 0%
  Population Membrane Permeable-Phenotype (%): 15.7% and 31.15%
  Population Mitochondria Different-Phenotype (%): 0.83% and 3.28%
  Population Mitotic Cells (%): 20.88% and 7.06%
  Population Normal (%): 100%
  Population Pyknosed Nuclei (%): 65.01% and 55.56%
  Population Tubulin-Different-Phenotype (%): 44.63% and 32.79%
  Total Cell Count: 383 and 153

## CN(C)C(=O)Cn1cc(-c2ccc(-c3nnc4ccccn34)cc2)cn1
[1]
  Population Apoptotic (%): 90%
  Population Fragmented Nuclei (%): 25% and 22%
  Population Healthy Nuclei (%): 66% and 68%
  Population Hoechst High Intensity Objects (%): 1% and 0%
  Population Membrane Permeable-Phenotype (%): 6% and 3%
  Population Mitochondria Different-Phenotype (%): 1% and 6%
  Population Mitotic Cells (%): 9%
  Population Normal (%): 98% and 99%
  Population Pyknosed Nuclei (%): 8% and 9%
  Population Tubulin-Different-Phenotype (%): 3% and 4%
  Total Cell Count: 251 and 123
[2]
  Population Apoptotic (%): 95% and 90%
  Population Fragmented Nuclei (%): 26% and 11%
  Population Healthy Nuclei (%): 65% and 81%
  Population Hoechst High Intensity Objects (%): 1%
  Population Membrane Permeable-Phenotype (%): 4%
  Population Mitochondria Different-Phenotype (%): 1% and 0%
  Population Mitotic Cells (%): 4% and 10%
  Population Normal (%): 98%
  Population Pyknosed Nuclei (%): 7%
  Population Tubulin-Different-Phenotype (%): 3%
  Total Cell Count: 298 and 140
[3]
  Population Apoptotic (%): 94% and 100%
  Population Fragmented Nuclei (%): 22% and 17%
  Population Healthy Nuclei (%): 71% and 74%
  Population Hoechst High Intensity Objects (%): 0%
  Population Membrane Permeable-Phenotype (%): 4% and 7%
  Population Mitochondria Different-Phenotype (%): 2% and 7%
  Population Mitotic Cells (%): 5% and 0%
  Population Normal (%): 99% and 100%
  Population Pyknosed Nuclei (%): 5% and 8%
  Population Tubulin-Different-Phenotype (%): 1% and 4%
  Total Cell Count: 315 and 131
[4]
  Population Apoptotic (%): 86% and 87%
  Population Fragmented Nuclei (%): 22% and 10%
  Population Healthy Nuclei (%): 66% and 85%
  Population Hoechst High Intensity Objects (%): 2% and 1%
  Population Membrane Permeable-Phenotype (%): 4% and 7%
  Population Mitochondria Different-Phenotype (%): 1%
  Population Mitotic Cells (%): 13% and 12%
  Population Normal (%): 97% and 98%
  Population Pyknosed Nuclei (%): 11% and 4%
  Population Tubulin-Different-Phenotype (%): 2% and 3%
  Total Cell Count: 333 and 180
[5]
  Population Apoptotic (%): 87% and 93%
  Population Fragmented Nuclei (%): 16% and 11%
  Population Healthy Nuclei (%): 75% and 67%
  Population Hoechst High Intensity Objects (%): 2%
  Population Membrane Permeable-Phenotype (%): 4% and 7%
  Population Mitochondria Different-Phenotype (%): 2% and 3%
  Population Mitotic Cells (%): 12% and 6%
  Population Normal (%): 97%
  Population Pyknosed Nuclei (%): 7% and 20%
  Population Tubulin-Different-Phenotype (%): 1% and 3%
  Total Cell Count: 426 and 158
[6]
  Population Apoptotic (%): 95% and 85%
  Population Fragmented Nuclei (%): 21% and 8%
  Population Healthy Nuclei (%): 67% and 81%
  Population Hoechst High Intensity Objects (%): 3% and 2%
  Population Membrane Permeable-Phenotype (%): 8% and 6%
  Population Mitochondria Different-Phenotype (%): 4% and 2%
  Population Mitotic Cells (%): 4% and 14%
  Population Normal (%): 96% and 97%
  Population Pyknosed Nuclei (%): 11% and 9%
  Population Tubulin-Different-Phenotype (%): 4% and 2%
  Total Cell Count: 418 and 284

From ChEMBL document CHEMBL5724801, “EUbOPEN Chemogenomics Library - Multiplex” (2024)
